# Laboratory results: ChEMBL document CHEMBL3868583, “6-Aryl substituted 4-(4-cyanomethyl) phenylamino quinazolines as a new class of isoform-selective PI3K-alpha inhibitors” (Eur J Med Chem, 2016)
# Columns and labels:
# [1] = test system: MCF7; assay: Induction of cell cycle arrest in human MCF7 cells assessed as accumulation at G1 phase at 10 uM after 24 hrs by propidium iodide-staining based FACS analysis (reference value: 50 %); assay type: functional
# Procedure, shortened: (§1)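 MCF-7 or PC-3 cells treated at indicated concentrations for 24 h, pelleted, PBS-washed, fixed in ice-cold 70% ethanol overnight at 4 °C. RNase 0.2 mg/mL 1 h at 37 °C, propidium iodide 10 µg/mL 30 min dark. 10,000 events (FL2-A vs FL2-W) by flow cytometry; fractions in apoptosis/sub-G1, G1, S, G2-M.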
# [2] = test system: MCF7; assay: Induction of cell cycle arrest in human MCF7 cells assessed as accumulation at S phase at 10 uM after 24 hrs by propidium iodide-staining based FACS analysis (reference value: 30 %); assay type: functional; procedure, shortened: as §1
# [3] = test system: MCF7; assay: Induction of cell cycle arrest in human MCF7 cells assessed as accumulation at G1 phase at 20 uM after 24 hrs by propidium iodide-staining based FACS analysis (reference value: 50 %); assay type: functional; procedure, shortened: as §1
# [4] = test system: MCF7; assay: Induction of cell cycle arrest in human MCF7 cells assessed as accumulation at S phase at 20 uM after 24 hrs by propidium iodide-staining based FACS analysis (reference value: 30 %); assay type: functional; procedure, shortened: as §1
# [5] = test system: Mus musculus; assay: Toxicity in Swiss mouse implanted with Swiss mouse EAC cells assessed as body weight at 25 mg/kg, ip administered for 1 to 9 days measured on day 5 (reference value: 26.2 g); assay type: organism-based, Ehrlich; settings: in vivo
# [6] = Anticancer activity against Swiss mouse EAC cells implanted in Swiss mouse assessed as tumor growth inhibition at 25 mg/kg, ip administered for 1 to 9 days measured on day 12 relative to control; assay type: functional; settings: Ehrlich, read-out: TGI
# Procedure, shortened: (§2)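 Swiss mice given 1 × 10^7 EAC cells i.p. on day 0, randomized next day (treated n=7, control n=10). Compound given i.p. days 1-9; saline control (0.2 ml i.p.), 5-fluorouracil 20 mg/kg i.p. reference. Sacrificed day 12; ascitic fluid collected; % TGI from total peritoneal tumor cell count versus control.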
# [7] = test system: Mus musculus; assay: Toxicity in Swiss mouse implanted with Swiss mouse EAC cells assessed as mortality at 25 mg/kg, ip administered for 1 to 9 days measured on day 12; assay type: organism-based, Ehrlich; settings: in vivo
# Procedure, shortened: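 1×10^7 EAC cells injected intraperitoneally into Swiss mice on day 0. Mice randomized next day: treated groups n=7, saline control n=10 (0.2 ml i.p.). Dosing i.p. days 1–9. Sacrifice on day 12; ascitic fluid collected from the peritoneal cavity. % tumor growth inhibition from total tumor cell count versus control. Body weight and mortality tracked.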
# [8] = test system: Mus musculus; assay: Toxicity in Swiss mouse implanted with Swiss mouse EAT cells assessed as body weight at 15 mg/kg, ip administered for 1 to 9 days measured on day 1 (reference value: 21.6 g); assay type: organism-based; settings: in vivo
# [9] = test system: Mus musculus; assay: Toxicity in Swiss mouse implanted with Swiss mouse EAT cells assessed as body weight at 15 mg/kg, ip administered for 1 to 9 days measured on day 5 (reference value: 22.6 g); assay type: organism-based; settings: in vivo
# [10] = test system: Mus musculus; assay: Toxicity in Swiss mouse implanted with Swiss mouse EAT cells assessed as body weight at 25 mg/kg, ip administered for 1 to 9 days measured on day 13 (reference value: 24.1 g); assay type: organism-based; settings: in vivo
# [11] = test system: Mus musculus; assay: Toxicity in Swiss mouse implanted with Swiss mouse EAT cells assessed as mortality at 25 mg/kg, ip administered for 1 to 9 days measured on day 9 and 13; assay type: organism-based; settings: in vivo
# Procedure, shortened: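 EAC cells harvested from 8–10-day ascitic Swiss mice; 1×10^7 cells injected intramuscularly into right thigh of Swiss male mice on day 0. Randomized next day: treated n=7, saline control n=10 (0.2 ml i.p.). Dosing i.p. days 1–9. […] Body weight and mortality tracked.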
# [12] = target: Phosphatidylinositol 4,5-bisphosphate 3-kinase catalytic subunit beta isoform (Homo sapiens, UniProt P42338); assay: Inhibition of PI3Kbeta (unknown origin) using diC8 PIP2 as substrate up to 20 uM after 60 mins by ADP-glo assay
# Phosphatidylinositol 4,5-bisphosphate 3-kinase catalytic subunit beta isoform, sequence (P42338 whole entry, looked up, canonical isoform): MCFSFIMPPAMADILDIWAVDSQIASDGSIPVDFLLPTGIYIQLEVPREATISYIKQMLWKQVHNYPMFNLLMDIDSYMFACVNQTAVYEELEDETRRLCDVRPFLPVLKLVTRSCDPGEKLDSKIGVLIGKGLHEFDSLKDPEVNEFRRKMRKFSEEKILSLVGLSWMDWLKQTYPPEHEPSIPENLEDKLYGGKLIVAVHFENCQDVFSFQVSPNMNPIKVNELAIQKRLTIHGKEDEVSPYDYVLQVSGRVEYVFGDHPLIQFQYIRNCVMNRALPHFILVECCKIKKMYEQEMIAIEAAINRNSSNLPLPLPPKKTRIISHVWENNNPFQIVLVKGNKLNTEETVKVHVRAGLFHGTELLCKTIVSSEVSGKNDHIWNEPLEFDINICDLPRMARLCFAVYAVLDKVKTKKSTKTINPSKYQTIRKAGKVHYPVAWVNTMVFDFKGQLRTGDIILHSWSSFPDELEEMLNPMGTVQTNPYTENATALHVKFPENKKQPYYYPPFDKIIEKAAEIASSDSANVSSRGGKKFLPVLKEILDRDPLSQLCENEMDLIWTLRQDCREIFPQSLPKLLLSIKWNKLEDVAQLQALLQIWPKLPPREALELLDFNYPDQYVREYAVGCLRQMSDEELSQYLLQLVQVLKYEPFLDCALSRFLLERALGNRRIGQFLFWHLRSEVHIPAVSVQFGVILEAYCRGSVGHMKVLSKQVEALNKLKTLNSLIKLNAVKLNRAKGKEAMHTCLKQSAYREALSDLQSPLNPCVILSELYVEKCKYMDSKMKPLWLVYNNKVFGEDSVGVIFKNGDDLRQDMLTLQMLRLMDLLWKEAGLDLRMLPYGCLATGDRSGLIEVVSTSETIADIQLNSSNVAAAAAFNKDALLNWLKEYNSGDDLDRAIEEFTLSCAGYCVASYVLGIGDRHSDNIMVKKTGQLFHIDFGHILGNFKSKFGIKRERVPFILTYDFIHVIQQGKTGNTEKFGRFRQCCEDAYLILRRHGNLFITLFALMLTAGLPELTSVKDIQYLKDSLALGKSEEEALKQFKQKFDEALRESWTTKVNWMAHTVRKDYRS
# [13] = Cytotoxicity against human PC3 cells assessed as cell growth inhibition after 6 hrs by MTT assay; assay type: functional; settings: PC-3, 6 h
# [14] = Cytotoxicity against human PC3 cells assessed as cell growth inhibition after 24 hrs by MTT assay; assay type: functional; settings: PC-3, 24 h
# [15] = test system: PC-3; assay: Induction of cell cycle arrest in human PC3 cells assessed as accumulation at G1 phase at 10 uM after 24 hrs by propidium iodide-staining based FACS analysis (reference value: 39 %); assay type: functional; procedure, shortened: as §1
# [16] = test system: PC-3; assay: Induction of cell cycle arrest in human PC3 cells assessed as accumulation at G2 phase at 10 uM after 24 hrs by propidium iodide-staining based FACS analysis (reference value: 17 %); assay type: functional; procedure, shortened: as §1
# [17] = test system: PC-3; assay: Induction of cell cycle arrest in human PC3 cells assessed as accumulation at S phase at 10 uM after 24 hrs by propidium iodide-staining based FACS analysis (reference value: 44 %); assay type: functional; procedure, shortened: as §1
# [18] = test system: PC-3; assay: Induction of cell cycle arrest in human PC3 cells assessed as apoptotic cells at 20 uM after 24 hrs by propidium iodide-staining based FACS analysis (reference value: 2 %); assay type: functional
# Procedure, shortened: (§3)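 PC-3 cells exposed 24 h at indicated concentrations, pelleted, fixed overnight in ice-cold 70% ethanol at 4 °C, RNase 0.2 mg/mL at 37 °C 1 h, propidium iodide 10 µg/mL 30 min in dark; 10,000 events acquired (FL2-A vs FL2-W); DNA histograms modelled for apoptotic (sub-G1), G1, S and G2-M fractions.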
# [19] = test system: PC-3; assay: Induction of cell cycle arrest in human PC3 cells assessed as accumulation at G2 phase at 20 uM after 24 hrs by propidium iodide-staining based FACS analysis (reference value: 17 %); assay type: functional; procedure, shortened: as §1
# [20] = test system: PC-3; assay: Induction of cell cycle arrest in human PC3 cells assessed as apoptotic cells at 30 uM after 24 hrs by propidium iodide-staining based FACS analysis (reference value: 2 %); assay type: functional; procedure, shortened: as §3
# [21] = test system: PC-3; assay: Induction of cell cycle arrest in human PC3 cells assessed as accumulation at S phase at 30 uM after 24 hrs by propidium iodide-staining based FACS analysis (reference value: 44 %); assay type: functional; procedure, shortened: as §3
# [22] = test system: PC-3; assay: Induction of apoptosis in human PC3 cells assessed as loss of mitochondrial membrane potential at 10 uM after 24 hrs by rhodamine-123-staining based FACS analysis (reference value: 5 % ); assay type: functional
# Procedure, shortened: (§4)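 Cells (MCF-7 or PC-3) exposed to indicated concentrations for 24 h; rhodamine-123 (5 µM) added 1 h before end. Cells collected, PBS-washed; fluorescence of 10,000 events read in FL-1 by flow cytometry, loss of mitochondrial potential scored as decreased intensity.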
# [23] = test system: PC-3; assay: Induction of apoptosis in human PC3 cells assessed as loss of mitochondrial membrane potential at 20 uM after 24 hrs by rhodamine-123-staining based FACS analysis (reference value: 5 % ); assay type: functional; procedure, shortened: as §4
# [24] = test system: Mus musculus; assay: Toxicity in Swiss mouse implanted with Swiss mouse EAC cells assessed as body weight at 70 mg/kg, ip administered for 1 to 9 days measured on day 9 (reference value: 27.7 g); assay type: organism-based, Ehrlich; settings: in vivo
# [25] = test system: Mus musculus; assay: Toxicity in Swiss mouse implanted with Swiss mouse EAC cells assessed as body weight at 70 mg/kg, ip administered for 1 to 9 days measured on day 12 (reference value: 28.4 g); assay type: organism-based, Ehrlich; settings: in vivo
# [26] = Anticancer activity against Swiss mouse EAC cells implanted in Swiss mouse assessed as tumor growth inhibition at 70 mg/kg, ip administered for 1 to 9 days measured on day 12 relative to control; assay type: functional; settings: Ehrlich, read-out: TGI; procedure, shortened: as §2
smiles,measurement,setting,value
N#CCc1ccc(Nc2ncnc3ccc(-c4ccc5[nH]ccc5c4)cc23)cc1,Activity,[1],59%
same,Activity,[2],40%
same,Activity,[3],51%
same,Activity,[4],42%
same,Activity,[5],22 g
same,inhibition in vivo at 25 mg/kg,[6],62%
same,Activity,[7],Non-Toxic
same,Activity,[8],19.85 g
same,Activity,[9],20 g
same,Activity,[10],21.81 g
same,Activity,[11],Non-Toxic
N#CCc1ccc(Nc2ncnc3ccc(-c4cncc5ccccc45)cc23)cc1,inhibition,[12],0%
same,GI50,[13],567 µM
same,GI50,[14],28 µM
same,Activity,[15],44%
same,Activity,[16],3%
same,Activity,[17],56%
same,Activity,[18],10%
same,Activity,[19],9%
same,Activity,[20],25%
same,Activity,[21],46%
same,Activity,[22],8%
same,Activity,[23],14%
same,Activity,[24],23.71 g
same,Activity,[25],24.33 g
same,inhibition in vivo at 70 mg/kg,[26],25.8%
